PglD DTNB: C. jejuni PglD acetyltransferase inhibitors, primary screen, biochemical, DTNB colorimetric, single point. inhibition, % at 12.5 µM. purified PglD enzyme, DTNB colorimetric CoA detection. UDP-N-acetylbacillosamine N-acetyltransferase PglD (Campylobacter jejuni). AID 602405, 2012. 360,000 compounds, 0.098% hits; in the data active = inhibition above about 16%, passing the limit was not always enough; inconclusive = no clear call, values can overlap the other calls
Env fusion inh: inhibitors of HIV-1 Env-driven cell-cell fusion, primary screen, HeLa-JRFL effector, CEM21 target cells, luciferase; inhibition, % at 12.3 µM; 360,000 compounds, 1.1% hits; AID 651610, 2012;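 active = mean replicate inhibition score of at least 50 and every replicate individually at or above 50; inconclusive = only one of the two criteria met; inactive = mean below 50 and not all replicates reaching 50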;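 also: 0% = plate neutral controls and 100% = maraviroc near 300 nM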
SR-BI DiI inh: inhibitors of SR-BI mediated HDL lipid uptake, primary screen, ldlA[mSR-BI] cells, fluorescence, single point | ldlA[mSR-BI] CHO cells, DiI-HDL uptake fluorescence, 3 h | inhibition, % at 12.5 µM | 320,000 compounds, 0.96% hits | AID 488896, 2010;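 active = mean replicate inhibition of at least 70% and a set share of replicates each scoring 70 or more; inconclusive = meets just one of the two criteria; inactive = fails both criteria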;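 also: 0% = median of neutral control wells and 100% = median of positive control wells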
Rtt109 HAT inh: inhibitors of C. albicans Rtt109/Vps75 HAT, primary screen, biochemical, ThioGlo CoA-SH fluorescence, plate reader; Histone acetyltransferase RTT109 (Candida albicans (strain SC5314 / ATCC MYA-2876)), …; purified Rtt109/Vps75, 4 h; 330,000 compounds, 0.16% hits; inhibition, % at 34.9 µM;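 active = inhibition of at least 50% in every replicate; inconclusive = best replicate reaches 50% inhibition but some replicates fall short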
Target sequence (Q5AAJ8 whole entry, looked up): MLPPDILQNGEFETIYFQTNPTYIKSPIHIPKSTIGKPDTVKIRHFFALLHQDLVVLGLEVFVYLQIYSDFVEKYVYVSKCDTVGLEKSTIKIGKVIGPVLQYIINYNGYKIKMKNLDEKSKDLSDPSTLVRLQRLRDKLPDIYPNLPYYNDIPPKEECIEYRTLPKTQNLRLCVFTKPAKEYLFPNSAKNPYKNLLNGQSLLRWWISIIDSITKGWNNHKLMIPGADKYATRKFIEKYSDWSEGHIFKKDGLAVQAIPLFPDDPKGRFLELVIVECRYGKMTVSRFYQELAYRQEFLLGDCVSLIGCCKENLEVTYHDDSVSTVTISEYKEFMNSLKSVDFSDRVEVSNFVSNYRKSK
SR-BI DiI-HDL act: activators of SR-BI mediated DiI-HDL uptake, primary screen, ldlA[mSR-BI] CHO cells, DiI fluorescence. 3 h; 100 = double the neutral-control signal. activation, % at 12.5 µM. 320,000 compounds, 0.096% hits. AID 504775, 2011;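 active = mean replicate activation of at least 60% and every replicate at or above 60%; inconclusive = mean or all-replicate condition met, but not both; inactive = mean below 60% and not all replicates reaching 60%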;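 also: 0% = median plate neutral-control signal and 100% = twice that signal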
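Test system: SR-BI-overexpressing, LDLR-lacking CHO cells. Measured by: DiI fluorescence, bottom read. Medium: Ham's F12 with 0.5% BSA, HEPES 25 mM, pH 7.4. Timing: 3 h uptake period with compound, 37 °C.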
N-glyco inh: increase of ERlucT glycosylation luciferase signal, primary screen, N-linked glycosylation inhibitor project, D54 ERlucT cells, luminescence, set 2; reporter increase, % at 12.5 µM; D54 ERlucT glycosylation luciferase reporter, 24 h; percent of 100 nM tunicamycin response; AID 588692, 2011; 360,000 compounds, 0.23% hits;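 active = mean luciferase reporter signal, scaled so untreated is 0 and the glycosylation-blocking control 100, at or above a set limit in every replicate; inconclusive = mean reaches the limit but not every replicate does; inactive = mean below the limit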;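 also: luciferase carries N-glycosylation sites so blocking glycosylation raises the light; 0% = median of neutral control wells and 100% = median of 100 nM tunicamycin wells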
* = called active by the depositor; ? = inconclusive; nt = no result given; [ ] = another dose, or the depositor's remark. A selection: hits, their analogues and other compounds. The true share with any hit is near 1.9%.

SMILES	PglD DTNB	Env fusion inh	SR-BI DiI inh	Rtt109 HAT inh	SR-BI DiI-HDL act	N-glyco inh
CC1(C)Cc2c(sc3c2c(=O)n(-c2ccc(Cl)cc2)c(=O)n3CC(N)=O)CO1	8	-10	-7	5	7	0
Cc1cc(-c2ccccc2)nc(N/N=C/c2ccc([N+](=O)[O-])cc2)n1	14	-11	73*	21	-73	-3
CCOC(=O)c1c(CSc2cccs2)n(C)c2cc(Br)c(O)c(CN(C)C)c12	1	85*	13	26	-13	-2
Cc1ccc(-c2cnc3c(c2)C(=O)N([C@@H](C)CO)C[C@H](C)[C@@H](CN(C)C(=O)Cc2ccccc2)O3)cc1	3	10[16.7 µM]	nt	nt	nt	nt
CN(C)c1ncnc2c1ccn2C1OC(CO)C(O)C1O (centres undefined)	13	77*	-17	0	17	-18
C[C@@H]1CN([C@H](C)CO)C(=O)Cc2cc(NC(=O)CCC(F)(F)F)ccc2O[C@@H]1CN(C)S(=O)(=O)c1cn(C)cn1	1	2[16.7 µM]	nt	nt	nt	nt
Cc1ccc(/C=C2/SC(=S)N(CCCC(=O)Nc3ccc(O)cc3)C2=O)cc1	nt	55*	8	4	-8	-5
CCCCNC(=O)CCn1c(=O)c2ccccc2n(CC(=O)NCCc2ccc(OC)c(OC)c2)c1=O	nt	19	nt	5	nt	-1
CN(C)c1ccc(-c2nc3ccccn3c2/N=C/c2ccc(Br)cc2)cc1	nt	-12	101*	11	-101	-14
Cc1cc(C)cc(NC(=O)NC(C)C2CCCO2)c1 (centres undefined)	nt	0	-14	56*	14	1
Cc1ccc2[nH]c(C)c(/C=C/c3cc[n+](C)cc3)c2c1	-3	60*	-12	0	12	-10
C[C@H](CO)N1C[C@H](C)[C@H](CN(C)CC2CC2)OCc2cnnn2CCCC1=O	1	nt	nt	nt	nt	nt
N#Cc1c(NCc2ccccc2)ccnc1NCc1cccnc1	8	107*	10	1	-10	-2
CCCCn1c(SCC(=O)N2CC(C)CC(C)C2)nc2cc(S(N)(=O)=O)ccc21 (centres undefined)	2	19	5	18	-5	1
O=C1c2ccccc2C(=O)c2c(NCCCN(CCO)CCO)cccc21	nt	-47	41	13	-41	116*
COc1ccc(C2C3=C(CC(C)(C)CC3=O)N(C)C3=C2C(=O)CC(C)(C)C3)cc1OC	-1	9	9	7	-9	2
COC(=O)C[C@@H]1C[C@@H]2c3cc(NC(=O)Nc4ccc(OC)cc4)ccc3O[C@@H]2[C@H](CO)O1	3	43[16.7 µM]	nt	nt	nt	nt
COc1cc(NC(=O)c2ccco2)ccc1NC(=O)c1ccccc1Cl	-2	nt	64	5	-64	-6
COc1ccc(S(=O)(=O)NNC(=O)C23CC4CC(CC(C4)C2)C3)cc1[N+](=O)[O-]	nt	76*	-11	6	11	0
CCN(C(=O)COC(=O)c1cc(-c2ccccc2)nc2c1c(C)nn2-c1ccccc1)C1CCS(=O)(=O)C1 (centres undefined)	nt	-9	50	-18	-50	2
COc1ccc(-c2nn(-c3ccccc3)cc2/C=N/NC(=O)c2cccc(S(=O)(=O)Nc3ccccc3Cl)c2)cc1	nt	-8	80*	-11	-80	2
COc1ccc(C2c3cc(OC)c(OC)cc3CCN2C(=O)c2cccc([N+](=O)[O-])c2)cc1OC (centres undefined)	-3	0	1	-7	-1	2
CC(C)(C)NC(=O)C(c1c[nH]c2ccccc12)N(C(=O)Cn1nnc(-c2ccc(Cl)cc2)n1)c1ccccc1F (centres undefined)	nt	-8	3	-1	-3	-6
Cc1onc(-c2ccccc2)c1C(=O)Nc1ccccc1NC(=O)c1c(-c2ccccc2)noc1C	0	4	1	-17	-1	0
COc1cccc(C(=O)Nc2ccc3c(c2)C(=O)N(C)C[C@H](OC)[C@@H](C)CN(CCc2ccccc2)[C@H](C)CO3)c1	1	55*[16.7 µM]	nt	nt	nt	nt
SMILES	PglD DTNB	Env fusion inh	SR-BI DiI inh	Rtt109 HAT inh	SR-BI DiI-HDL act	N-glyco inh
COC(=O)c1[nH]c2cc(C)ccc2c1NC(=O)CN1CCN(c2ccccc2OC)CC1	0	nt	76*	25	-76	-1
CCCc1cc(C(=O)NCc2ccc(OC)cc2)no1	-3	85*	-5	-8	5	-1
CN1C(=O)c2cc(NC(=O)C3CCCCC3)ccc2OC[C@@H]2O[C@@H](CC(=O)NCCc3ccncc3)CC[C@H]21	0	-36[16.7 µM]	nt	nt	nt	nt
C[C@@H]1CN([C@@H](C)CO)C(=O)Cc2cc(NC(=O)Nc3ccc(C(F)(F)F)cc3)ccc2O[C@H]1CN(C)Cc1ccccc1	0	24[16.7 µM]	nt	nt	nt	nt
Cc1ccc(C)c(N2CCN(C(=S)Nc3ccc4nc(N5CCOCC5)cc(C)c4c3)CC2)c1	7	7	87*	-1	-87	-5
COc1cc(NC(=O)c2ccc(Cl)cc2Cl)ccc1-c1cc2ccccc2oc1=O	3	-148	84*	5	-84	10
c1ccc(-c2nc(-n3ccnc3)nc(-n3ccnc3)n2)cc1	nt	-123	10	-3	-10	27*
OCCCNc1c2ccccc2nc2ccccc12	-1	-1	-1	4	1	36*
COc1ccc(/C=N/N2C(=O)CSC2=S)cc1	0	nt	4	-1	-4	0
Cc1noc(C)c1S(=O)(=O)N(C)C[C@@H]1Oc2ccc(NS(=O)(=O)c3ccc(Cl)cc3)cc2CC(=O)N([C@H](C)CO)C[C@H]1C	4	-43[16.7 µM]	nt	nt	nt	nt
COC(=O)C1=C(C)N(Cc2cccc(C(F)(F)F)c2)C(=NCc2ccc(OC)cc2)NC1c1ccc(F)cc1 (centres undefined)	nt	2	nt	nt	nt	nt
O=C(NNC(=S)NC1CCCCC1)c1ccccc1O	-4	3	118*	-6	-118	-2
CC=Cc1ccc2n(c1=O)C[C@@H]1[C@@H](CO)[C@H](C(=O)NCc3ccccn3)[C@H]2N1CCC (mixture of isomers)	3	nt	nt	nt	nt	nt
O=C(C[C@H]1C[C@H]2c3cc(NC(=O)C4CCOCC4)ccc3O[C@H]2[C@@H](CO)O1)NCc1ccccc1	3	23[16.7 µM]	nt	nt	nt	nt
Cn1c(=O)n(-c2cccc(Cl)c2)c(=O)c2c3c(sc21)COC(C)(C)C3	0	114*	20	-6	-20	0

Screening data as filed in PubChem.
